Experimental data as given in ChEMBL document CHEMBL1152768, “4-Benzyloxy-gamma-sultone derivatives: discovery of a novel family of non-nucleoside inhibitors of human cytomegalovirus and varicella zoster virus” (J Med Chem, 2009).
Calls of active or inactive are those of the source. No cut-off for these calls is given here.

test system: Human betaherpesvirus 5; assay: Antiviral activity against ganciclovir-resistant HCMV AD169 clone 4 infected in HEL cells assessed as inhibition of virus-induced cytopathicity; type: functional, organism-based; settings: Human betaherpesvirus 5, AD169, HEL

Row | Structure (SMILES) | EC50
1 | Nc1nc(N)c2ncn(CCOCP(=O)(O)O)c2n1 [PMEDAP] | 1.9 µM

test system: Mammalian orthoreovirus 3; assay: Antiviral activity against Reovirus 3 infected in african green monkey Vero cells; type: functional, organism-based; settings: not given

Row | Structure (SMILES) | Activity
2 | CCC1(Cc2ccccc2)OS(=O)(=O)C=C1OCCc1ccccc1 (racemic) | inactive
3 | CCC1(Cc2ccccc2)OS(=O)(=O)C=C1OCc1ccc(OC)cc1 (racemic) | inactive

test system: Sindbis virus; assay: Antiviral activity against Sindbis virus infected in african green monkey Vero cells; type: functional, organism-based; settings: not given

Row | Structure (SMILES) | Activity
4 | CCC1(Cc2ccccc2)OS(=O)(=O)C=C1OCCc1ccccc1 (racemic) | inactive
5 | CCC1(Cc2ccccc2)OS(=O)(=O)C=C1OCc1ccc(OC)cc1 (racemic) | inactive

test system: Coxsackievirus B4; assay: Antiviral activity against Coxsackievirus B4 infected in african green monkey Vero cells; type: functional, organism-based; settings: not given

Row | Structure (SMILES) | Activity
6 | CCC1(Cc2ccccc2)OS(=O)(=O)C=C1OCCc1ccccc1 (racemic) | inactive
7 | CCC1(Cc2ccccc2)OS(=O)(=O)C=C1OCc1ccc(OC)cc1 (racemic) | inactive

test system: Vesicular stomatitis virus; assay: Antiviral activity against VSV infected in human HeLa cells; type: functional, organism-based; settings: not given

Row | Structure (SMILES) | Activity
8 | CCC1(Cc2ccccc2)OS(=O)(=O)C=C1OCCc1ccccc1 (racemic) | inactive
9 | CCC1(Cc2ccccc2)OS(=O)(=O)C=C1OCc1ccc(OC)cc1 (racemic) | inactive

test system: Human alphaherpesvirus 1; assay: Antiviral activity against HSV1 KOS infected in human HEL cells; type: functional, organism-based; settings: not given

Row | Structure (SMILES) | Activity
10 | CCC1(Cc2ccccc2)OS(=O)(=O)C=C1OCCc1ccccc1 (racemic) | inactive
11 | CCC1(Cc2ccccc2)OS(=O)(=O)C=C1OCc1ccc(OC)cc1 (racemic) | inactive

test system: Coxsackievirus B4; assay: Antiviral activity against Coxsackievirus B4 infected in human HeLa cells; type: functional, organism-based; settings: not given

Row | Structure (SMILES) | Activity
12 | CCC1(Cc2ccccc2)OS(=O)(=O)C=C1OCCc1ccccc1 (racemic) | inactive
13 | CCC1(Cc2ccccc2)OS(=O)(=O)C=C1OCc1ccc(OC)cc1 (racemic) | inactive

test system: Respiratory syncytial virus; assay: Antiviral activity against RSV infected in human HeLa cells; type: functional, organism-based; settings: not given

Row | Structure (SMILES) | Activity
14 | CCC1(Cc2ccccc2)OS(=O)(=O)C=C1OCCc1ccccc1 (racemic) | inactive
15 | CCC1(Cc2ccccc2)OS(=O)(=O)C=C1OCc1ccc(OC)cc1 (racemic) | inactive

test system: Human alphaherpesvirus 1; assay: Antiviral activity against acyclovir-resistant […]-deficient HSV1 infected in human HEL cells; type: functional, organism-based; settings: not given

Row | Structure (SMILES) | Activity
16 | CCC1(Cc2ccccc2)OS(=O)(=O)C=C1OCCc1ccccc1 (racemic) | inactive
17 | CCC1(Cc2ccccc2)OS(=O)(=O)C=C1OCc1ccc(OC)cc1 (racemic) | inactive

test system: Human alphaherpesvirus 2; assay: Antiviral activity against HSV2 infected in human HEL cells; type: functional, organism-based; settings: not given

Row | Structure (SMILES) | Activity
18 | CCC1(Cc2ccccc2)OS(=O)(=O)C=C1OCCc1ccccc1 (racemic) | inactive
19 | CCC1(Cc2ccccc2)OS(=O)(=O)C=C1OCc1ccc(OC)cc1 (racemic) | inactive

test system: Vaccinia virus; assay: Antiviral activity against Vaccinia virus infected in human HEL cells; type: functional, organism-based; settings: Orthopoxvirus vaccinia

Row | Structure (SMILES) | Activity
20 | CCC1(Cc2ccccc2)OS(=O)(=O)C=C1OCCc1ccccc1 (racemic) | inactive
21 | CCC1(Cc2ccccc2)OS(=O)(=O)C=C1OCc1ccc(OC)cc1 (racemic) | inactive

test system: Vesicular stomatitis virus; assay: Antiviral activity against VSV infected in human HEL cells; type: functional, organism-based; settings: not given

Row | Structure (SMILES) | Activity
22 | CCC1(Cc2ccccc2)OS(=O)(=O)C=C1OCCc1ccccc1 (racemic) | inactive
23 | CCC1(Cc2ccccc2)OS(=O)(=O)C=C1OCc1ccc(OC)cc1 (racemic) | inactive

test system: Human betaherpesvirus 5; assay: Antiviral activity against HCMV Davis infected in human HEL cells assessed inhibition of virus-induced cytopathicity after 7 days postinfection; type: functional, organism-based; settings: Human betaherpesvirus 5, Davis, 168 h
Procedure, shortened: (§1)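 HEL fibroblasts were infected at 100 PFU. After 2 h, residual virus was removed and medium with test compound was added at several concentrations, in duplicate. Cells were incubated 7 days at 37 °C, fixed with ethanol and stained with Giemsa.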

Row | Structure (SMILES) | EC50
24 | O=S1(=O)C=C(OCc2ccccc2)C(Cc2ccccc2)(Cc2ccccc2)O1 | > 50 µM
25 | CCC1(Cc2ccccc2)OS(=O)(=O)C=C1OCc1ccc(C)cc1 (racemic) | 5.9 µM
26 | CCC1(Cc2ccccc2)OS(=O)(=O)C=C1OCc1ccc(C(C)(C)C)cc1 (racemic) | ≥ 5 µM
27 | CCC1(Cc2ccccc2)OS(=O)(=O)C=C1OCCc1ccccc1 (racemic) | 9.3 µM
28 | CCC1(Cc2ccccc2)OS(=O)(=O)C=C1OCc1ccc(OC)cc1 (racemic) | 142 µM

test system: Human betaherpesvirus 5; assay: Antiviral activity against HCMV AD169 infected in human HEL cells assessed inhibition of virus-induced cytopathicity after 7 days postinfection; type: functional, organism-based; settings: Human betaherpesvirus 5, AD169, HEL, 168 h; procedure, shortened: as §1

Row | Structure (SMILES) | EC50
29 | O=S1(=O)C=C(OCc2ccccc2)C(Cc2ccccc2)(Cc2ccccc2)O1 | 50 µM
30 | CCC1(Cc2ccccc2)OS(=O)(=O)C=C1OCc1ccc(C)cc1 (racemic) | 7.2 µM
31 | CCC1(Cc2ccccc2)OS(=O)(=O)C=C1OCc1ccc(C(C)(C)C)cc1 (racemic) | 20 µM
32 | CCC1(Cc2ccccc2)OS(=O)(=O)C=C1OCCc1ccccc1 (racemic) | 6.9 µM
33 | CCC1(Cc2ccccc2)OS(=O)(=O)C=C1OCc1ccc(OC)cc1 (racemic) | 200 µM

test system: Human alphaherpesvirus 3; assay: Antiviral activity against thymidine kinase expressing Varicella zoster virus Oka infected in human HEL cells assessed reduction in viral plaque formation; type: functional, organism-based; settings: Human alphaherpesvirus 3, Oka
Procedure, shortened: (§2)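 Confluent HEL cell monolayers were inoculated with VZV at 20 PFU per well. Residual virus was removed after 2 h, and compound was added at varying concentrations, in duplicate.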

Row | Structure (SMILES) | EC50
34 | O=S1(=O)C=C(OCc2ccccc2)C(Cc2ccccc2)(Cc2ccccc2)O1 | > 5 µM
35 | CCC1(Cc2ccccc2)OS(=O)(=O)C=C1OCc1ccc(C)cc1 (racemic) | 6.4 µM
36 | CCC1(Cc2ccccc2)OS(=O)(=O)C=C1OCc1ccc(C(C)(C)C)cc1 (racemic) | 6.4 µM
37 | CCC1(Cc2ccccc2)OS(=O)(=O)C=C1OCCc1ccccc1 (racemic) | 5.7 µM
38 | CCC1(Cc2ccccc2)OS(=O)(=O)C=C1OCc1ccc(OC)cc1 (racemic) | 120 µM

test system: Human alphaherpesvirus 3; assay: Antiviral activity against thymidine kinase deficient Varicella zoster virus 07/1 infected in human HEL cells assessed reduction in viral plaque formation; type: functional, organism-based; settings: Human alphaherpesvirus 3, HEL; procedure, shortened: as §2

Row | Structure (SMILES) | EC50
39 | O=S1(=O)C=C(OCc2ccccc2)C(Cc2ccccc2)(Cc2ccccc2)O1 | 5 µM
40 | CCC1(Cc2ccccc2)OS(=O)(=O)C=C1OCc1ccc(C)cc1 (racemic) | 5.9 µM
41 | CCC1(Cc2ccccc2)OS(=O)(=O)C=C1OCc1ccc(C(C)(C)C)cc1 (racemic) | 7.3 µM
42 | CCC1(Cc2ccccc2)OS(=O)(=O)C=C1OCCc1ccccc1 (racemic) | 7.5 µM
43 | CCC1(Cc2ccccc2)OS(=O)(=O)C=C1OCc1ccc(OC)cc1 (racemic) | 106 µM

test system: not listed separately; assay: Cytotoxicity against human HEL cells assessed as morphological alteration after 3 days; type: cell-based; settings: not given
Procedure, shortened: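 HEL cultures were examined under the microscope. MCC was recorded as the compound concentration causing a microscopically detectable alteration of normal cell morphology.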

Row | Structure (SMILES) | MCC at 72 h
44 | O=S1(=O)C=C(OCc2ccccc2)C(Cc2ccccc2)(Cc2ccccc2)O1 | 200 µM
45 | CCC1(Cc2ccccc2)OS(=O)(=O)C=C1OCc1ccc(C)cc1 (racemic) | ≥ 16 µM
46 | CCC1(Cc2ccccc2)OS(=O)(=O)C=C1OCc1ccc(C(C)(C)C)cc1 (racemic) | ≥ 400 µM
47 | CCC1(Cc2ccccc2)OS(=O)(=O)C=C1OCCc1ccccc1 (racemic) | ≥ 20 µM
48 | CCC1(Cc2ccccc2)OS(=O)(=O)C=C1OCc1ccc(OC)cc1 (racemic) | ≥ 200 µM

test system: not listed separately; assay: Cytotoxicity against human HEL cells assessed as reduction of growth after 3 days; type: cell-based; settings: not given
Procedure, shortened: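 HEL cells were seeded at 5 × 10³ cells/well and grown 24 h before compound was added at different concentrations. After 3 days at 37 °C, cells were counted with a Coulter counter. CC50, the concentration halving growth relative to untreated controls, was read from plots of cell number (% of control) against concentration.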

Row | Structure (SMILES) | CC50 at 72 h
49 | O=S1(=O)C=C(OCc2ccccc2)C(Cc2ccccc2)(Cc2ccccc2)O1 | 200 µM
50 | CCC1(Cc2ccccc2)OS(=O)(=O)C=C1OCc1ccc(C)cc1 (racemic) | 41.5 µM
51 | CCC1(Cc2ccccc2)OS(=O)(=O)C=C1OCc1ccc(C(C)(C)C)cc1 (racemic) | 200 µM
52 | CCC1(Cc2ccccc2)OS(=O)(=O)C=C1OCCc1ccccc1 (racemic) | 48 µM
53 | CCC1(Cc2ccccc2)OS(=O)(=O)C=C1OCc1ccc(OC)cc1 (racemic) | > 200 µM

test system: not listed separately; assay: Therapeutic index, ratio of CC50 for human HEL cells to EC50 for Human cytomegalovirus; type: cell-based; settings: read-out: Ratio CC50/EC50
Procedure, shortened: (§3)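 Index calculated as CC50 (HEL cell growth, 3 days, Coulter count) divided by EC50 from the HEL-cell antiviral assays: HCMV cytopathicity at 7 days for line 18, VZV plaque reduction at 5 days for line 19.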

Row | Structure (SMILES) | selectivity ratio
54 | O=S1(=O)C=C(OCc2ccccc2)C(Cc2ccccc2)(Cc2ccccc2)O1 | ≤ 4

test system: not listed separately; assay: Therapeutic index, ratio of CC50 for human HEL cells to EC50 for Varicella zoster virus; type: cell-based; settings: read-out: Ratio CC50/EC50; procedure, shortened: as §3

Row | Structure (SMILES) | selectivity ratio
55 | O=S1(=O)C=C(OCc2ccccc2)C(Cc2ccccc2)(Cc2ccccc2)O1 | ≤ 4

test system: Human betaherpesvirus 5; assay: Antiviral activity against foscarnet-resistant HCMV AD169 clone C infected in HEL cells assessed as inhibition of virus-induced cytopathicity; type: functional, organism-based; settings: Human betaherpesvirus 5, AD169, HEL

Row | Structure (SMILES) | EC50
56 | Nc1nc(N)c2ncn(CCOCP(=O)(O)O)c2n1 [PMEDAP] | 25 µM

test system: Human betaherpesvirus 5; assay: Antiviral activity against cidofovir HCMV AD169 clone 5 infected in human HEL cells assessed as inhibition of virus-induced cytopathicity; type: functional, organism-based; settings: Human betaherpesvirus 5, AD169, HEL

Row | Structure (SMILES) | EC50
57 | Nc1nc(N)c2ncn(CCOCP(=O)(O)O)c2n1 [PMEDAP] | 3.5 µM

test system: Human betaherpesvirus 5; assay: Antiviral activity against PMEDAP-resistant HCMV AD169 clone 4 infected in HEL cells assessed as inhibition of virus-induced cytopathicity; type: functional, organism-based; settings: Human betaherpesvirus 5, AD169, HEL

Row | Structure (SMILES) | EC50
58 | Nc1nc(N)c2ncn(CCOCP(=O)(O)O)c2n1 [PMEDAP] | 37 µM

test system: Human betaherpesvirus 5; assay: Antiviral activity against HPMPA-resistant HCMV AD169 clone 2 mutant infected in HEL cells assessed as inhibition of virus-induced cytopathicity; type: functional, organism-based; settings: Human betaherpesvirus 5, AD169, HEL

Row | Structure (SMILES) | EC50
59 | Nc1nc(N)c2ncn(CCOCP(=O)(O)O)c2n1 [PMEDAP] | 0.82 µM

test system: Human betaherpesvirus 5; assay: Antiviral activity against acyclovir-resistant HCMV AD169 clone 1 infected in HEL cells assessed as inhibition of virus-induced cytopathicity; type: functional, organism-based; settings: Human betaherpesvirus 5, AD169, HEL

Row | Structure (SMILES) | EC50
60 | Nc1nc(N)c2ncn(CCOCP(=O)(O)O)c2n1 [PMEDAP] | > 50 µM

test system: Human betaherpesvirus 5; assay: Antiviral activity against wild type HCMV AD169 infected in HEL cells assessed as inhibition of virus-induced cytopathicity; type: functional, organism-based; settings: Human betaherpesvirus 5, AD169, HEL
Procedure, shortened: (§4)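 HEL fibroblast cultures infected at 100 PFU input. After 2 h, residual virus was removed and compound-containing medium was added at varying concentrations, in duplicate. Cells were incubated 7 days at 37 °C, ethanol-fixed and Giemsa-stained, and cytopathicity was scored microscopically.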

Row | Structure (SMILES) | EC50
61 | Nc1nc(N)c2ncn(CCOCP(=O)(O)O)c2n1 [PMEDAP] | 8.4 µM

test system: Human betaherpesvirus 5; assay: Antiviral activity against wild type HCMV Davis infected in HEL cells assessed as inhibition of virus-induced cytopathicity; type: functional, organism-based; settings: Human betaherpesvirus 5, Davis; procedure, shortened: as §4

Row | Structure (SMILES) | EC50
62 | Nc1nc(N)c2ncn(CCOCP(=O)(O)O)c2n1 [PMEDAP] | 7.7 µM

test system: Punta Toro virus; assay: Antiviral activity against Punta Toro virus infected in african green monkey Vero cells; type: functional, organism-based; settings: not given

Row | Structure (SMILES) | Activity
63 | CCC1(Cc2ccccc2)OS(=O)(=O)C=C1OCCc1ccccc1 (racemic) | inactive
64 | CCC1(Cc2ccccc2)OS(=O)(=O)C=C1OCc1ccc(OC)cc1 (racemic) | inactive
